Data set [1] concerns the target T1, Ube1 (Homo sapiens, UniProt P22314).
T1 sequence (P22314 1-1058): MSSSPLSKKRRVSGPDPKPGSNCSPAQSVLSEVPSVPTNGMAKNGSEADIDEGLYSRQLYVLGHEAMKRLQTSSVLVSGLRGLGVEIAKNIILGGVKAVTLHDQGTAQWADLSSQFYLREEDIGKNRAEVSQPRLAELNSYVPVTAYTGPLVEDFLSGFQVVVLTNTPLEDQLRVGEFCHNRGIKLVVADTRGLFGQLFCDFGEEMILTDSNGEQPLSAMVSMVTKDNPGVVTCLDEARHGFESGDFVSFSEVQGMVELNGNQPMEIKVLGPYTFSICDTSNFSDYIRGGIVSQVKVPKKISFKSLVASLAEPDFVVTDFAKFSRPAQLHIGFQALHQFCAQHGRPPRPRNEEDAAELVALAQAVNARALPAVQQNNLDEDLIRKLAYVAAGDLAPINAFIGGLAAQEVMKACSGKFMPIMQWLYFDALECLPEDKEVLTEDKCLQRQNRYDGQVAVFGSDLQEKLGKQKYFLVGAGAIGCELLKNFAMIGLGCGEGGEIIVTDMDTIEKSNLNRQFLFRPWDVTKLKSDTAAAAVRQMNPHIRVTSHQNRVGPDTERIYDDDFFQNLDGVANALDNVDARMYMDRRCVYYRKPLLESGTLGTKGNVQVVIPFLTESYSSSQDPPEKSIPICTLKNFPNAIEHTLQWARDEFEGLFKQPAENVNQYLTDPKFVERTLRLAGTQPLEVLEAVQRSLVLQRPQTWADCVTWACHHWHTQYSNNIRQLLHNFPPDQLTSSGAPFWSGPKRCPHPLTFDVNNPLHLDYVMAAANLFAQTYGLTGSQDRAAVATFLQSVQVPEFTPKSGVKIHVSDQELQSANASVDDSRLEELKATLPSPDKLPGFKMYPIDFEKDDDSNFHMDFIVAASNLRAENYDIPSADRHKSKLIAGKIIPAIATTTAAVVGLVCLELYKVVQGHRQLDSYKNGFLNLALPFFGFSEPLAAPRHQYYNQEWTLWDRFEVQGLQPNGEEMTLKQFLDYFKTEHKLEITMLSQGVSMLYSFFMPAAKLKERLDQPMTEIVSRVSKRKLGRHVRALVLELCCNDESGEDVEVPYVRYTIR
Kind of data set: Competitive inhibition of UB transfer to Ube1. The format is biochemical. A digest of the protocol:
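Increasing concentrations of test peptide were incubated with 1 µM UB and reacted with Ube1 (E1). UB~E1 thioester conjugate formed in each reaction was measured by Western blot.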

Another data set relates to myeloma and lymphoma. Conditions: in clinical trials for myeloma and lymphoma; ref [9]; cited from earlier work.
A further data set concerns Nedd8 E1. As to conditions: ref [8]; cited from earlier work.
Data set [2] addresses T1, Ube1. Kind of data set: ATP-PPi exchange kinetics catalyzed by Ube1. The format is biochemical.
Substrate in data set [3]: CC(C)[C@H](N)C(=O)N[C@@H](CCC(N)=O)C(=O)N[C@@H](CCCNC(=N)N)C(=O)N[C@@H](Cc1ccc(O)cc1)C(=O)N[C@@H](Cc1c[nH]c2ccccc12)C(=O)NCC(=O)NCC(=O)O
Kind of data set: ATP-PPi exchange kinetics catalyzed by Ube1. The format is biochemical, human. Conditions: other: ATP-PPi exchange catalyzed by Ube1.

Substrate in data set [4]: CC(C)[C@H](N)C(=O)N[C@@H](Cc1c[nH]c2ccccc12)C(=O)N[C@@H](CCCNC(=N)N)C(=O)N[C@@H](Cc1ccccc1)C(=O)N[C@@H](Cc1c[nH]cn1)C(=O)NCC(=O)NCC(=O)O
Put plainly: ATP-PPi exchange kinetics catalyzed by Ube1. As to conditions: other: ATP-PPi exchange catalyzed by Ube1. The data set is classed as biochemical, human.

The values below come from paper PMC4652583 (Organic letters, 2012).

Ends that are not written are not given here.

Take VQRYWGG [P3]: at Ube1 [1], the IC50 came out at 172 µM.

Regarding VWRFHGG [P2], the IC50 at Ube1 [1] amounted to 266 µM. This IC50 lies about 1.5-fold higher than the previous one.

For `NS(=O)(=O)OC[C@@H]1C[C@@H](n2ccc3c(N[C@H]4CCc5ccccc54)ncnc32)C[C@@H]1O` [MLN4924], the anticancer activities result in the data set on myeloma and lymphoma is given as “promising anticancer activities”. For the same molecule, the “inhibition of Nedd8 E1” value in the data set on Nedd8 E1 is “potent inhibitor of the Nedd8 E1”.

For the molecule VLRLRGG [P1], the “inhibition of UB loading on E1” value at Ube1 [1] (at a concentration as high as 1 mM, 1 µM UB, Western blot) was “cannot significantly inhibit UB loading on E1”. Further, the kcat/K1/2 on Ube1 [2] (ATP-PPi exchange catalyzed by Ube1) was 1.28 M⁻¹ s⁻¹. On Ube1 [2] (at a concentration as high as 500 µM in the ATP-PPi exchange reaction), the “saturation of Ube1” value is “could not saturate Ube1”.

Take VYRFYGG [P4]: the IC50 at Ube1 [1] turned out to be 220 µM.

B1: Ube1 (Homo sapiens) (protein)
chain: T1 sequence (P22314 1-1058)
B1: the kcat in data set [3] is 0.162 ± 0.0233 s⁻¹; in data set [4], 0.0583 ± 0.01 s⁻¹. In addition, the kcat/Km in data set [3] came to 383 M⁻¹ s⁻¹; in data set [4], 167 M⁻¹ s⁻¹.

In general, IC50 refers to the point on the concentration scale where inhibition reaches its midpoint. A higher IC50 goes with weaker potency. Broadly, the kcat is the number of substrate molecules converted per active site and unit of time at saturation. A word on the kcat/Km: it is the second-order rate constant that governs catalysis at low substrate concentration.
